Experimental data reported in ChEMBL document CHEMBL4325889, “Natural products hybrids: 3,5,4'-Trimethoxystilbene-5,6,7-trimethoxyflavone chimeric analogs as potential cytotoxic agents against diverse human cancer cells” (Eur J Med Chem, 2019).

Tests used:
Type in all cases: functional
COLO 205 = experiment: Growth inhibition of human COLO205 cells at 10 uM after 48 hrs by SRB assay relative to control; conditions: COLO 205, 48 h, read-out: GI
How it was run: (§1)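 Screened at the National Cancer Institute by the standard NCI protocol using the sulforhodamine B assay, which measures cellular protein. Single dose of 10 µM. Result is percent growth inhibition; values above 100% mean cell number fell below the initial population. Values are the average of duplicates.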

CCRF-CEM = experiment: Growth inhibition of human CCRF-CEM cells at 10 uM after 48 hrs by SRB assay relative to control; conditions: read-out: GI; how it was run: as §1
SN12C = experiment: Growth inhibition of human SN12C cells at 10 uM after 48 hrs by SRB assay relative to control; conditions: read-out: GI; how it was run: as §1
UO-31 = experiment: Growth inhibition of human UO31 cells at 10 uM after 48 hrs by SRB assay relative to control; conditions: UO-31, 48 h, read-out: GI
How it was run: (§2)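 NCI screen against its human cancer cell line panel by the standard NCI protocol, SRB protein stain. Single dose of 10 μM. Percent growth inhibition versus control; values above 100% mean the cell population fell below the starting number. Each value is the mean of duplicates.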

SK-MEL-28 = experiment: Growth inhibition of human SK-MEL-28 cells at 10 uM after 48 hrs by SRB assay relative to control; conditions: SK-MEL-28, 48 h, read-out: GI; how it was run: as §1
TK-10 = experiment: Growth inhibition of human TK10 cells at 10 uM after 48 hrs by SRB assay relative to control; conditions: TK-10, 48 h, read-out: GI; how it was run: as §2
NCI-H23 = experiment: Growth inhibition of human NCI-H23 cells at 10 uM after 48 hrs by SRB assay relative to control; conditions: NCI-H23, 48 h, read-out: GI; how it was run: as §1
LOX IMVI = experiment: Growth inhibition of human LOXIMVI cells at 10 uM after 48 hrs by SRB assay relative to control; conditions: read-out: GI; how it was run: as §1
RPMI-8226 = experiment: Growth inhibition of human RPMI8226 cells at 10 uM after 48 hrs by SRB assay relative to control; conditions: RPMI-8226, 48 h, read-out: GI; how it was run: as §1
U-251 = experiment: Growth inhibition of human U251 cells at 10 uM after 48 hrs by SRB assay relative to control; conditions: U-251, 48 h, read-out: GI; how it was run: as §2
HOP-92 = experiment: Growth inhibition of human HOP92 cells at 10 uM after 48 hrs by SRB assay relative to control; conditions: HOP-92, 48 h, read-out: GI; how it was run: as §1
MOLT-4 = experiment: Growth inhibition of human MOLT4 cells at 10 uM after 48 hrs by SRB assay relative to control; conditions: MOLT-4, 48 h, read-out: GI; how it was run: as §1
HT-29 = experiment: Growth inhibition of human HT-29 cells at 10 uM after 48 hrs by SRB assay relative to control; conditions: HT-29, 48 h, read-out: GI; how it was run: as §1
Malme-3M = experiment: Growth inhibition of human MALME-3M cells at 10 uM after 48 hrs by SRB assay relative to control; conditions: read-out: GI; how it was run: as §1
786-0 = experiment: Growth inhibition of human 786-0 cells at 10 uM after 48 hrs by SRB assay relative to control; conditions: 786-0, 48 h, read-out: GI; how it was run: as §1
SK-MEL-2 = experiment: Growth inhibition of human SK-MEL-2 cells at 10 uM after 48 hrs by SRB assay relative to control; conditions: SK-MEL-2, 48 h, read-out: GI; how it was run: as §1
Hs-578T = experiment: Growth inhibition of human Hs 578T cells at 10 uM after 48 hrs by SRB assay relative to control; conditions: read-out: GI; how it was run: as §1
ACHN = experiment: Growth inhibition of human ACHN cells at 10 uM after 48 hrs by SRB assay relative to control; conditions: read-out: GI; how it was run: as §1
MCF7 = experiment: Growth inhibition of human MCF7 cells at 10 uM after 48 hrs by SRB assay relative to control; conditions: MCF7, 48 h, read-out: GI; how it was run: as §1
KM12 = experiment: Growth inhibition of human KM12 cells at 10 uM after 48 hrs by SRB assay relative to control; conditions: KM12, 48 h, read-out: GI; how it was run: as §1
HOP-62 = experiment: Growth inhibition of human HOP62 cells at 10 uM after 48 hrs by SRB assay relative to control; conditions: HOP-62, 48 h, read-out: GI; how it was run: as §1
OVCAR-4 = experiment: Growth inhibition of human OVCAR4 cells at 10 uM after 48 hrs by SRB assay relative to control; conditions: OVCAR-4, 48 h, read-out: GI; how it was run: as §1
SF-539 = experiment: Growth inhibition of human SF539 cells at 10 uM after 48 hrs by SRB assay relative to control; conditions: SF-539, 48 h, read-out: GI; how it was run: as §1
UACC-257 = experiment: Growth inhibition of human UACC257 cells at 10 uM after 48 hrs by SRB assay relative to control; conditions: UACC-257, 48 h, read-out: GI; how it was run: as §2
SF-295 = experiment: Growth inhibition of human SF295 cells at 10 uM after 48 hrs by SRB assay relative to control; conditions: SF-295, 48 h, read-out: GI; how it was run: as §1
SNB-75 = experiment: Growth inhibition of human SNB75 cells at 10 uM after 48 hrs by SRB assay relative to control; conditions: SNB-75, 48 h, read-out: GI; how it was run: as §2
NCI-H460 = experiment: Growth inhibition of human NCI-H460 cells at 10 uM after 48 hrs by SRB assay relative to control; conditions: NCI-H460, 48 h, read-out: GI; how it was run: as §1
NCI-H322M = experiment: Growth inhibition of human NCI-H322M cells at 10 uM after 48 hrs by SRB assay relative to control; conditions: read-out: GI; how it was run: as §1
HCT-15 = experiment: Growth inhibition of human HCT15 cells at 10 uM after 48 hrs by SRB assay relative to control; conditions: HCT-15, 48 h, read-out: GI; how it was run: as §1
CAKI-1 = experiment: Growth inhibition of human Caki1 cells at 10 uM after 48 hrs by SRB assay relative to control; conditions: CAKI-1, 48 h, read-out: GI; how it was run: as §1
IGROV-1 = experiment: Growth inhibition of human IGROV1 cells at 10 uM after 48 hrs by SRB assay relative to control; conditions: IGROV-1, 48 h, read-out: GI; how it was run: as §1
NCI-H522 = experiment: Growth inhibition of human NCI-H522 cells at 10 uM after 48 hrs by SRB assay relative to control; conditions: NCI-H522, 48 h, read-out: GI; how it was run: as §1
A549 = experiment: Growth inhibition of human A549 cells at 10 uM after 48 hrs by SRB assay relative to control; conditions: A549, 48 h, read-out: GI; how it was run: as §1
SW-620 = experiment: Growth inhibition of human SW620 cells at 10 uM after 48 hrs by SRB assay relative to control; conditions: SW-620, 48 h, read-out: GI; how it was run: as §2
SR = experiment: Growth inhibition of human SR cells at 10 uM after 48 hrs by SRB assay relative to control; conditions: read-out: GI; how it was run: as §2
MDA-MB-468 = experiment: Growth inhibition of human MDA-MB-468 cells at 10 uM after 48 hrs by SRB assay relative to control; conditions: MDA-MB-468, 48 h, read-out: GI; how it was run: as §1

SMILES	inhibition of growth at 10 µM (COLO 205) [%]	inhibition of growth at 10 µM (CCRF-CEM) [%]	inhibition of growth at 10 µM (SN12C) [%]	inhibition of growth at 10 µM (UO-31) [%]	inhibition of growth at 10 µM (SK-MEL-28) [%]	inhibition of growth at 10 µM (TK-10) [%]	inhibition of growth at 10 µM (NCI-H23) [%]	inhibition of growth at 10 µM (LOX IMVI) [%]	inhibition of growth at 10 µM (RPMI-8226) [%]	inhibition of growth at 10 µM (U-251) [%]	inhibition of growth at 10 µM (HOP-92) [%]	inhibition of growth at 10 µM (MOLT-4) [%]	inhibition of growth at 10 µM (HT-29) [%]	inhibition of growth at 10 µM (Malme-3M) [%]	inhibition of growth at 10 µM (786-0) [%]	inhibition of growth at 10 µM (SK-MEL-2) [%]	inhibition of growth at 10 µM (Hs-578T) [%]	inhibition of growth at 10 µM (ACHN) [%]	inhibition of growth at 10 µM (MCF7) [%]	inhibition of growth at 10 µM (KM12) [%]	also measured
COc1cc(NC(=O)c2cccc(-c3cc(=O)c4c(O)c(OC)c(OC)cc4o3)c2)cc(OC)c1OC	32.3	41.9	37	65.7	22.6	25.2	65.1	67	73	55.2	43.9	27.2	37.2	49	33.7	30.4	104	83.7	50.6	46.1	inhibition of growth at 10 µM (HOP-62): 88.3%; inhibition of growth at 10 µM (OVCAR-4): 41.4%; inhibition of growth at 10 µM (SF-539): 48.3%; inhibition of growth at 10 µM (UACC-257): 33.9%; inhibition of growth at 10 µM (SF-295): 38.5%; inhibition of growth at 10 µM (SNB-75): 67.8%; inhibition of growth at 10 µM (NCI-H460): 46.2%; inhibition of growth at 10 µM (NCI-H322M): 25.6%; inhibition of growth at 10 µM (HCT-15): 40.1%; inhibition of growth at 10 µM (CAKI-1): 37.5%; inhibition of growth at 10 µM (IGROV-1): 29.6%; inhibition of growth at 10 µM (NCI-H522): 58.8%; inhibition of growth at 10 µM (A549): 59.5%; inhibition of growth at 10 µM (SW-620): 26.7%; inhibition of growth at 10 µM (SR): 45.6%; inhibition of growth at 10 µM (MDA-MB-468): 40.1%
COc1cc2oc(-c3cccc(NC(=O)c4ccccc4)c3)cc(=O)c2c(OC)c1OC	15.6	54.3	23.8	49	26.8	8.72	27.1	38.3	73.4	16.3	52.4	59.4	22.9	13.2	21.9	23.2	2.76	38.4	22.7	35.6	inhibition of growth at 10 µM (HOP-62): 21.6%; inhibition of growth at 10 µM (OVCAR-4): 18.3%; inhibition of growth at 10 µM (SF-539): 32.2%; inhibition of growth at 10 µM (UACC-257): 0.33%; inhibition of growth at 10 µM (SF-295): 22.2%; inhibition of growth at 10 µM (SNB-75): 22.6%; inhibition of growth at 10 µM (NCI-H460): 21.3%; inhibition of growth at 10 µM (NCI-H322M): 16.2%; inhibition of growth at 10 µM (HCT-15): 34.8%; inhibition of growth at 10 µM (CAKI-1): 12.8%; inhibition of growth at 10 µM (IGROV-1): 21.6%; inhibition of growth at 10 µM (NCI-H522): 50.7%; inhibition of growth at 10 µM (A549): 31.1%; inhibition of growth at 10 µM (SW-620): 8.49%; inhibition of growth at 10 µM (SR): 68.4%; inhibition of growth at 10 µM (MDA-MB-468): 15.8%
COc1ccccc1C(=O)Nc1cccc(-c2cc(=O)c3c(O)c(OC)c(OC)cc3o2)c1	-7.03	5.53	5.29	15.2	-1.9	-0.86	1.58	4.4	21.6	33.1	5.45	6.77	2.63	-12.7	11.3	0.56	11.4	5.14	-1.88	5.13	inhibition of growth at 10 µM (HOP-62): 16.5%; inhibition of growth at 10 µM (OVCAR-4): -5.24%; inhibition of growth at 10 µM (SF-539): 9.52%; inhibition of growth at 10 µM (UACC-257): 31.9%; inhibition of growth at 10 µM (SF-295): 6.16%; inhibition of growth at 10 µM (SNB-75): 16.4%; inhibition of growth at 10 µM (NCI-H460): -2.21%; inhibition of growth at 10 µM (NCI-H322M): 8.64%; inhibition of growth at 10 µM (HCT-15): 3.51%; inhibition of growth at 10 µM (CAKI-1): 9.48%; inhibition of growth at 10 µM (IGROV-1): 3.04%; inhibition of growth at 10 µM (NCI-H522): 41%; inhibition of growth at 10 µM (A549): 22.1%; inhibition of growth at 10 µM (SW-620): 10.5%; inhibition of growth at 10 µM (SR): 16.5%; inhibition of growth at 10 µM (MDA-MB-468): -22.9%
